Experiment [1] addresses T1, Potassium voltage-gated channel subfamily A member 3 (Homo sapiens, UniProt P22001). Put plainly: Inhibition of voltage-gated potassium channel subunit Kv1.3 in chinese hamster ovary cells. Type of experiment: functional, cell-based. The method, boiled down: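 Depolarization-induced ⁸⁶Rb⁺ efflux measured in CHO cells stably transfected with human Kv1.3 channel (Rb_Kv functional assay), with short compound incubation; IC50 reported.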

Experiment [2] has as its target T1, Potassium voltage-gated channel subfamily A member 3. The experiment in a line: Relative T cell IC50 compared to IC50 for correolide assay. Type of experiment: functional, cell-based. The method, boiled down:
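Ratio of correolide IC50 to compound IC50 in the anti-CD3-stimulated human peripheral blood T cell proliferation assay; a larger value means greater potency.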

Experiment [3] shares this target. Put plainly: Inhibitory activity against voltage-gated potassium channel subunit Kv1.3 of human T cells. Type of experiment: functional, cell-based, T-cell.

One may read the IC50 as the concentration that gives 50% inhibition. Low readings indicate higher potency, high ones lower potency.

Molecules are shown by their SMILES.

T1 sequence (P22001 whole entry): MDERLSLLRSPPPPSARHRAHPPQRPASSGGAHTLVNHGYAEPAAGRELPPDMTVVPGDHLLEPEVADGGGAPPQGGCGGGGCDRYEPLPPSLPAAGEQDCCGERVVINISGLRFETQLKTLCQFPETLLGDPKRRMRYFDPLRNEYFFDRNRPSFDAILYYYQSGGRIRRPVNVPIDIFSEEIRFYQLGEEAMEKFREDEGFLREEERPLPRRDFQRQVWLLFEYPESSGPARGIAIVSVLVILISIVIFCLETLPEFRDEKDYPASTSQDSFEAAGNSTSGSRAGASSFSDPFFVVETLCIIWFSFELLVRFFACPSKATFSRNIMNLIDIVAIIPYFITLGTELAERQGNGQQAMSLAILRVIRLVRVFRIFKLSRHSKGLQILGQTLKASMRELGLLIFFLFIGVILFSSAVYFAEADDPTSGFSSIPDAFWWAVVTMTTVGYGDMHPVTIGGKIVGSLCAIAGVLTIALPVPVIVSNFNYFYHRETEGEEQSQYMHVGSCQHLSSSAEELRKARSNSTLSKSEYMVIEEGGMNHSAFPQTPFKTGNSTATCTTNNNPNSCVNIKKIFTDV

`C=C(CC1(O)C(C)=C[C@@H](OC(C)=O)[C@@]2(C)C1CC[C@]1(C)C2[C@H](OC(C)=O)[C@H](OC(C)=O)[C@@]2([C@@H](C)OC(C)=O)COCC=CC12)c1ccccc1S(=O)OC` (stereo partly drawn) had an IC50 in experiment [1] of 352 nM.
For the molecule `C=CC[C@H](CC1(O)C(C)=C[C@@H](OC(C)=O)[C@@]2(C)C1CC[C@]1(C)C2[C@H](OC(C)=O)[C@H](OC(C)=O)[C@@]2([C@@H](C)OC(C)=O)COCC=CC12)c1ccccc1OC` (stereo partly drawn), the Ratio in experiment [2] came to 5.6. Moreover, the IC50 in experiment [1] worked out at 21 nM; in experiment [3], 32.9 nM.
In experiment [1], `CC(=O)O[C@H]1C2[C@@](C)(CCC3C(O)(C(C)Cc4ccccc4)C(C)=C[C@@H](OC(C)=O)[C@@]32C)C2C=CCOC[C@]2([C@@H](C)OC(C)=O)[C@H]1OC(C)=O` (stereo partly drawn) yielded an IC50 of 200 nM.
`CC(=O)O[C@H]1C2[C@@](C)(CCC3C(O)(CCC=C(C)C)C(C)=C[C@@H](OC(C)=O)[C@@]32C)C2C=CCOC[C@]2([C@@H](C)OC(C)=O)[C@H]1OC(C)=O` (stereo partly drawn) showed a half-inhibitory concentration (IC50) in experiment [1] of 21 nM.
`C=C(CC1(O)C(C)=C[C@@H](OC(C)=O)[C@@]2(C)C1CC[C@]1(C)C2[C@H](OC(C)=O)[C@H](OC(C)=O)[C@@]2([C@@H](C)OC(C)=O)COCC=CC12)c1ccccc1[S+](C)[O-]` (stereo in doubt; 34) showed a half-maximal inhibitory concentration (IC50) in experiment [1] of 145 nM.
On the same count and under the same terms, as for `COc1ccc(CCC2(O)C(C)=C[C@@H](OC(C)=O)[C@@]3(C)C2CC[C@]2(C)C3[C@H](OC(C)=O)[C@H](OC(C)=O)[C@@]3([C@@H](C)OC(C)=O)COCC=CC23)cc1` (stereo partly drawn), the figure is 130 nM.
Regarding `CC(=O)O[C@H]1C2[C@@](C)(CCC3C(O)(C[C@@H](C)c4ccccc4)C(C)=C[C@@H](OC(C)=O)[C@@]32C)C2C=CCOC[C@]2([C@@H](C)OC(C)=O)[C@H]1OC(C)=O` (stereo partly drawn), the Ratio in experiment [2] stood at 1.8. Moreover, the half-inhibitory concentration (IC50) in experiment [1] came out at 12 nM; in experiment [3] it was 102 nM.
As for `CC(=O)O[C@H]1C2[C@@](C)(CCC3C(O)(CCc4ccccc4C)C(C)=C[C@@H](OC(C)=O)[C@@]32C)C2C=CCOC[C@]2([C@@H](C)OC(C)=O)[C@H]1OC(C)=O` (stereo partly drawn), in experiment [2], the Ratio came out at 0.95. In addition, the IC50 was 41 nM in experiment [1] and 194 nM in experiment [3].
On to `C=C(CC1(O)C(C)=C[C@@H](OC(C)=O)[C@@]2(C)C1CC[C@]1(C)C2[C@H](OC(C)=O)[C@H](OC(C)=O)[C@@]2([C@@H](C)OC(C)=O)COCC=CC12)c1ccccc1SCC` (stereo partly drawn), for which the Ratio in experiment [2] is 5.8. The IC50 was 17 nM in experiment [1] and 31.7 nM in experiment [3].
`CC(=O)O[C@H]1C2[C@@](C)(CCC3C(O)(CCCCc4ccccc4)C(C)=C[C@@H](OC(C)=O)[C@@]32C)C2C=CCOC[C@]2([C@@H](C)OC(C)=O)[C@H]1OC(C)=O` (stereo partly drawn) had an IC50 in experiment [1] of 270 nM. This counts as sub-micromolar.
In turn, `C=CC[C@H](CC1(O)C(C)=C[C@@H](OC(C)=O)[C@@]2(C)C1CC[C@]1(C)C2[C@H](OC(C)=O)[C@H](OC(C)=O)[C@@]2([C@@H](C)OC(C)=O)COCC=CC12)c1ccccc1CC` (stereo partly drawn) yielded an IC50 in experiment [1] of 48 nM. Compared with the last molecule, the IC50 is about 5.6-fold lower.
Turning to `COc1ccccc1[C@H](C)C[C@]1(O)C(C)=C[C@@H](OC(C)=O)[C@]2(C)C3[C@H](OC(C)=O)[C@H](OC(C)=O)[C@@]4([C@@H](C)OC(C)=O)COCC=CC4[C@]3(C)CCC21` (stereo partly drawn), the Ratio in experiment [2] turned out to be 7.2. The results for the IC50 in experiment [1] and in experiment [3] were 19 nM and 25.6 nM, respectively.
The molecule `C=C(CC1(O)C(C)=C[C@@H](OC(C)=O)[C@@]2(C)C1CC[C@]1(C)C2[C@H](OC(C)=O)[C@H](OC(C)=O)[C@@]2([C@@H](C)OC(C)=O)COCC=CC12)c1ccccc1[S+](C)[O-]` (stereo in doubt; 35) showed an IC50 in experiment [1] of 259 nM.
On to `CC(=O)O[C@H]1C2[C@@](C)(CCC3C(O)(CCc4ccccc4F)C(C)=C[C@@H](OC(C)=O)[C@@]32C)C2C=CCOC[C@]2([C@@H](C)OC(C)=O)[C@H]1OC(C)=O` (stereo partly drawn), for which the Ratio in experiment [2] was 0.75. Further, the results for the IC50 in experiment [1] and in experiment [3] were 74 nM and 245 nM, respectively.
Regarding `CCOc1ccccc1[C@H](C)CC1(O)C(C)=C[C@@H](OC(C)=O)[C@@]2(C)C1CC[C@]1(C)C2[C@H](OC(C)=O)[C@H](OC(C)=O)[C@@]2([C@@H](C)OC(C)=O)COCC=CC12` (stereo partly drawn), the Ratio in experiment [2] came to 15. The concentration for half-maximal inhibition (IC50) came to 37 nM in experiment [1] and 12.3 nM in experiment [3].
Turning to `CC(=O)O[C@H]1C2[C@@](C)(CCC3C(O)(CCc4ccccc4)C(C)=C[C@@H](OC(C)=O)[C@@]32C)C2C=CCOC[C@]2([C@@H](C)OC(C)=O)[C@H]1OC(C)=O` (stereo partly drawn), in experiment [2], the Ratio came out at 0.4. For the same molecule, the values for the IC50 in experiment [1] and in experiment [3] were 26 nM and 460 nM, respectively.
As to `COc1ccccc1CCC1(O)C(C)=C[C@@H](OC(C)=O)[C@@]2(C)C1CC[C@]1(C)C2[C@H](OC(C)=O)[C@H](OC(C)=O)[C@@]2([C@@H](C)OC(C)=O)COCC=CC12` (stereo partly drawn), the Ratio in experiment [2] was 1.3. For the same molecule, the results for the IC50 in experiment [1] and in experiment [3] were 14 nM and 142 nM, respectively.
On to `C=CCC1(O)C(C)=C[C@@H](OC(C)=O)[C@@]2(C)C1CC[C@]1(C)C2[C@H](OC(C)=O)[C@H](OC(C)=O)[C@@]2([C@@H](C)OC(C)=O)COCC=CC12` (stereo partly drawn), for which it took 143 nM to reach half-maximal inhibition in experiment [1] (IC50).
For the molecule `COc1cccc(CCC2(O)C(C)=C[C@@H](OC(C)=O)[C@@]3(C)C2CC[C@]2(C)C3[C@H](OC(C)=O)[C@H](OC(C)=O)[C@@]3([C@@H](C)OC(C)=O)COCC=CC23)c1` (stereo partly drawn), in experiment [2], the Ratio stood at 0.14. Further, the IC50 stood at 24 nM in experiment [1] and 1310 nM in experiment [3].
In experiment [1], `CC(=O)O[C@H]1C2[C@@](C)(CCC3C(O)(Cc4ccccc4)C(C)=C[C@@H](OC(C)=O)[C@@]32C)C2C=CCOC[C@]2([C@@H](C)OC(C)=O)[C@H]1OC(C)=O` (stereo partly drawn) had an IC50 of 380 nM.
In the case of `CCc1ccccc1[C@H](CC)CC1(O)C(C)=C[C@@H](OC(C)=O)[C@@]2(C)C1CC[C@]1(C)C2[C@H](OC(C)=O)[C@H](OC(C)=O)[C@@]2([C@@H](C)OC(C)=O)COCC=CC12` (stereo partly drawn), half-maximal inhibition in experiment [1] (IC50) was put at 12 nM. This IC50 is about 32-fold lower than that of the molecule before.
In experiment [1], `C=CC1(O)C(C)=C[C@@H](OC(C)=O)[C@@]2(C)C1CC[C@]1(C)C2[C@H](OC(C)=O)[C@H](OC(C)=O)[C@@]2([C@@H](C)OC(C)=O)COCC=CC12` (stereo partly drawn) gave an IC50 of 1810 nM.
Consider `C=CCCC1(O)C(C)=C[C@@H](OC(C)=O)[C@@]2(C)C1CC[C@]1(C)C2[C@H](OC(C)=O)[C@H](OC(C)=O)[C@@]2([C@@H](C)OC(C)=O)COCC=CC12` (stereo partly drawn), for which the IC50 in experiment [1] was found to be 664 nM.
The same measure, in the same setting: the value for `CC(=O)Oc1ccccc1CCC1(O)C(C)=C[C@@H](OC(C)=O)[C@@]2(C)C1CC[C@]1(C)C2[C@H](OC(C)=O)[C@H](OC(C)=O)[C@@]2([C@@H](C)OC(C)=O)COCC=CC12` (stereo partly drawn) was 31 nM; that for `CC(=O)O[C@H]1C2[C@@](C)(CCC3C(O)(c4ccccc4)C(C)=C[C@@H](OC(C)=O)[C@@]32C)C2C=CCOC[C@]2([C@@H](C)OC(C)=O)[C@H]1OC(C)=O` (stereo partly drawn) was 2000 nM; that for `CC(=O)O[C@H]1C2[C@@](C)(CCC3C(O)(CCCc4ccccc4)C(C)=C[C@@H](OC(C)=O)[C@@]32C)C2C=CCOC[C@]2([C@@H](C)OC(C)=O)[C@H]1OC(C)=O` (stereo partly drawn) was 150 nM.
Consider `C=C1C[C@@]2(O)C3CC[C@]4(C)C([C@H](OC(C)=O)[C@H](OC(C)=O)[C@@]5([C@@H](C)OC(C)=O)COC(=O)C=CC45)[C@@]3(C)[C@H](OC(C)=O)[C@H](OC(C)=O)[C@@]2(C)C2(C(=O)OC)O[C@H]12` (stereo partly drawn) [CORRELOID], for which the results for the IC50 in experiment [1] and in experiment [3] were 100 nM and 184 nM, respectively.

Source of the values: ChEMBL document CHEMBL1144256, “Potent Kv1.3 inhibitors from correolide-modification of the C18 position” (Bioorg Med Chem Lett, 2005).
